Experimental data pooled from the literature.
Lines come from different studies, so protocols differ.
PLEKHA3: PLEKHA3 (Homo sapiens, UniProt Q9HB20)
ADRA2C: Alpha-2C adrenergic receptor (ADRA2C, Homo sapiens, UniProt P18825)
Fibroblast growth factor 14: Fibroblast growth factor 14 (Homo sapiens, UniProt Q92915)
MAPK14: Mitogen-activated protein kinase 14 (MAPK14, Homo sapiens, UniProt Q16539)

Compound	target	assay	measurement	value
CCOc1ccc(C(=O)CC(SCc2cccc(Br)c2)C(=O)O)cc1 (stereo not drawn)	PLEKHA3	ligand displacement, FP	Ki	6.03 µM
Cc1cc(Oc2ncccc2CN2CCN(c3ccc([N+](=O)[O-])cc3C(F)(F)F)CC2)ccc1-c1c(C)c(=O)[nH]c(=O)n1C	ADRA2C	ligand displacement, radioligand	Ki	0.401 µM
C[C@H](Cc1ccc(O)c(O)c1)[C@@H](C)Cc1ccc(O)c(O)c1	pyrD (Pseudomonas aeruginosa, UniProt Q9HZF8)	binding, ITC	Kd	7.5 µM
CCOc1ccc(C(=O)CC(SCc2ccc(Cl)cc2)C(=O)OC)cc1 (stereo not drawn)	PLEKHA3	ligand displacement, FP	Ki	17.3 µM
CC(C)=CC[C@@H](O)C1=CC(=O)c2c(O)ccc(O)c2C1=O	Interleukin-6 (IL6, Homo sapiens, UniProt P05231)	binding, BLI	Kd	0.91 µM
O=c1cc(-c2ccc([N+](=O)[O-])cc2)[nH]c2c(-c3ccc(Cl)cc3)c(Cc3ccccc3)nn12	Fibroblast growth factor 14	binding, SPR	Kd	0.94 µM
Cc1cc(Oc2ncccc2CN2CCN(C(c3ccccc3)c3ccccc3)CC2)ccc1-c1c(C)c(=O)[nH]c(=O)n1C	ADRA2C	ligand displacement, radioligand	Ki	0.137 µM
Cn1cc(-c2ccnc3ccccc23)c(-c2ccccn2)n1	MAPK14	enzyme activity, inhibitor, ADP detection	IC50	9.4 µM
Cc1cc(Oc2ncccc2CN2CCN(c3cccc(F)c3)CC2)ccc1-c1c(C)c(=O)[nH]c(=O)n1C	ADRA2C	ligand displacement, radioligand	Ki	0.02 µM
c1ccc(-c2n[nH]cc2-c2ccncc2)nc1	MAPK14	enzyme activity, inhibitor, ADP detection	IC50	4.5 µM
COc1ccc(C(=O)CC(SCc2ccc(Cl)cc2)C(=O)O)cc1 (stereo not drawn)	PLEKHA3	ligand displacement, FP	Ki	13.2 µM
CCOC(=O)c1cccc(NC(=O)Cn2cc(CO)c3ccccc32)c1	Fibroblast growth factor 14	binding, SPR	Kd	0.293 µM
CCOc1ccc(C(=O)CC(SCc2ccc(Br)cc2)C(=O)O)cc1 (stereo not drawn)	PLEKHA3	ligand displacement, FP	Ki	18.6 µM
Cc1cc(Oc2ncccc2CN2CCN(c3ccccc3)CC2)ccc1-c1c(C)c(=O)[nH]c(=O)n1C	ADRA2C	ligand displacement, radioligand	Ki	0.0115 µM
CC(=O)Nc1ccc(S(=O)(=O)N2CCN(CC(O)COc3ccc4ccccc4c3)CC2)cc1 (stereo not drawn)	Fibroblast growth factor 14	binding, SPR	Kd	8.53 µM
